Reference: PubChem BioAssay AID652000 (Sanford-Burnham Center for Chemical Genomics, 2013)
Screen size: about 2,400 compounds; fewer than 10 were called active. A selection follows. Unmarked numbers belong to inactive results.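 The calls were made as follows: active = activation of at least 50%; inactive = the rest.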

molecular target: G-protein coupled receptor 183 (Homo sapiens) (UniProt P32249); test: EBI2 receptor activation without oxysterol – cell-based, single concentration, agonist mode, luminescence, counter-screen for EBI2 antagonist project, confirmation (AID 652000); conditions: EBI2-expressing cells, 60 min, at 5 µM, active compounds read high, 0% vehicle, 100% 7α,25-dihydroxycholesterol control
Sequence (P32249 whole entry, looked up): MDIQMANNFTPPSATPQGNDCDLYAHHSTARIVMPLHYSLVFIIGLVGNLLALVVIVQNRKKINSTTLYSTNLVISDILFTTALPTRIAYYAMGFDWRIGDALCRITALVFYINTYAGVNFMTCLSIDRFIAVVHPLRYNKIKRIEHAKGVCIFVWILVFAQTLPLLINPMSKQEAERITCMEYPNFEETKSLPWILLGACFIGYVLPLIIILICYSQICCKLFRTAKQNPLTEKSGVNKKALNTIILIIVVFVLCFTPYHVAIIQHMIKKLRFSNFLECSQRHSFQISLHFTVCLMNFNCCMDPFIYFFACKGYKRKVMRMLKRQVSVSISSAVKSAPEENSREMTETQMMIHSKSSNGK
Procedure, shortened: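 material = beta-arrestin reporter cell line | input = 1500 cells in each well | technique = luminescent detection reagent readout | times = overnight seeding and 60-min compound at 37°C, 60-min detection at 25°C | control set = 7alpha,25-OHC wells as positive control | probe or stimulus = no added oxysterol for test compounds | dosing = one dose from 10 mM stock, 2.5 nL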

Question: How did the activation turn out when `COc1ccc(-n2c(Cc3cccn3C)nnc2SCC(=O)Nc2cc(C)cc(C)c2)cc1` was run?
Answer: The activation was 0.66%.

Question: For `COc1ccc([C@H]2CC(=O)C=C(/C=C/c3ccc(Cl)cc3)C2)cc1`, which activation is on record?
Answer: The activation was -0.43%.

Question: With `COc1ccccc1CCNC(=O)C1CCN(C(=O)/C=C/c2ccccc2)CC1` as the compound, how does the activation read?
Answer: Its activation is -0.16%.

Question: For `COc1ccc(C(c2nnnn2C2CCCC2)N2CCN(C/C=C/c3ccccc3)CC2)cc1` (stereo not given), which activation is on record?
Answer: The activation was -0.25%.

Question: Which activation does the source give for `CN1CCc2ccccc2C1Cc1ccccc1NC(=O)c1sc2ccccc2c1Cl` (stereo not given) here?
Answer: Its activation is -0.98%.

Question: With `Cc1ccc(-n2ncc3c(=O)n(-c4ccc(C)c(C)c4)c(-c4ccco4)nc32)cc1` as the compound, how does the activation read?
Answer: The activation was -1.66%.

Question: How did the activation turn out when `O=C(Nc1ccc(S(=O)(=O)N2CCCCC2)cc1)C1CC(=O)N(c2ccc(F)cc2)C1` (stereo not given) was run?
Answer: Its activation is 0.98%.

Question: For `O=C(c1cc(=O)c2ccccc2o1)N1CCN(c2ccccc2)CC1`, which activation is on record?
Answer: Its activation is 2.48%.

Question: With `CCCC1CCC(=NNC(=S)NCCc2ccccc2)CC1` (stereo not given) as the compound, how does the activation read?
Answer: The activation was -1.07%.

Question: How did the activation turn out when `Cc1cccc(N=C2NC(=O)/C(=C/c3cn(C)c4ccccc34)S2)c1` was run?
Answer: Its activation is -0.07%.

Question: How did the activation turn out when `COc1ccc(-c2cc(NC=O)c3ncc(-c4cccc(C(=O)N(C)C)c4)n3c2)c(OC)c1` was run?
Answer: Its activation is -1.02%.

Question: `Cc1ccc(CSCCNC(=O)CN(c2ccc(F)cc2)S(C)(=O)=O)cc1` was tested. Which activation did it give?
Answer: The activation was 0.84%.

Question: Which activation does the source give for `CC(C)N(Cc1ccccc1)C(=S)Nc1ccc(OC(F)F)cc1` here?
Answer: The activation was 0.07%.

Question: With `CC(C)Cc1ccc(-c2cc3nc(NCc4cccc(Cl)c4)ccn3n2)cc1` as the compound, how does the activation read?
Answer: The activation was -1.2%.

Question: How did the activation turn out when `CCOC(=O)N1CCN(C(=O)CSc2ccc(Cl)cc2)CC1` was run?
Answer: Its activation is 2.07%.

Question: Which activation does the source give for `Cc1ccc(SCC(=O)N2CCN(c3ccc(F)cc3)CC2)cc1` here?
Answer: The activation was 4.12%.

Question: How did the activation turn out when `CC(=O)/C(=N\Nc1ccc(Cl)cc1Cl)Sc1cccc2cccnc12` was run?
Answer: The activation was -1.34%.

Question: Which activation does the source give for `O=C(NCc1ccc(Cl)cc1)c1cc(=O)nc2sc(-c3ccccc3)nn12` here?
Answer: The activation was -0.48%.

Question: With `COc1ccc(OC)c(C(=O)c2coc3ccc(O)c(CN4CCOCC4)c23)c1` as the compound, how does the activation read?
Answer: The activation was 0.62%.

Question: For `O=C(/C=C/c1cccc(C(F)(F)F)c1)N1CCN(c2ccccn2)CC1`, which activation is on record?
Answer: Its activation is -0.93%.

Question: For `Cc1cccc(OCC(O)CN2CCN(S(=O)(=O)c3ccc(C)cc3C)CC2)c1` (stereo not given), which activation is on record?
Answer: The activation was -0.98%.

Question: With `COc1ccc(-c2cn(-c3ccc(OC)cc3)c(=S)[nH]2)cc1` as the compound, how does the activation read?
Answer: Its activation is 1.66%.

Question: With `O=C(CSc1ccccc1)Nc1cc(Cl)ccc1Oc1ccccc1` as the compound, how does the activation read?
Answer: Its activation is -1.48%.

Question: `CCC(C)(C)NC(=O)c1cc([N+](=O)[O-])ccc1N1CCCCC1` was tested. Which activation did it give?
Answer: The activation was -1.43%.

Question: How did the activation turn out when `CCOC(=O)N1CCN(C(=O)COc2ccc(Br)cc2)CC1` was run?
Answer: The activation was 1.84%.
